For data set [1], the target named is Transcription factor GATA-4 (Mus musculus) (UniProt Q08369). Description: Inhibition of binding of mouse GATA4 to [32P]-double stranded oligonucleotide expressed in African green monkey COS-1 cells at 50 uM preincubated for 10 mins followed by [32P]-double stranded oligonucleotide addition measured after 20 mins by EMSA method. It counts as cell-based. Put shortly:
(§1)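 Nuclear extracts from COS-1 cells transfected with pMT2-GATA4 or pMT2-NKX2-5 (harvested 48 h) preincubated 10 min with 50 μM compound, then 20 min with 32P-labeled GATA4- or NKX2-5-site probe; native 5% PAGE, phosphorimager quantitation; antibody supershift controls; mean ± SD, n = 3–5.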
A general note: In EMSA bound probe runs differently from free probe, usually more slowly.

In data set [2] the target is Homeobox protein Nkx-2.5 (Mus musculus) (UniProt P42582). Description: Inhibition of binding of mouse NKX2-5 to [32P]-double stranded oligonucleotide expressed in African green monkey COS-1 cells at 50 uM preincubated for 10 mins followed by [32P]-double stranded oligonucleotide addition measured after 20 mins by EMSA method. In kind it is cell-based. An outline of the steps: as §1
Sequence of Homeobox protein Nkx-2.5 (Mus musculus) (P42582 whole entry): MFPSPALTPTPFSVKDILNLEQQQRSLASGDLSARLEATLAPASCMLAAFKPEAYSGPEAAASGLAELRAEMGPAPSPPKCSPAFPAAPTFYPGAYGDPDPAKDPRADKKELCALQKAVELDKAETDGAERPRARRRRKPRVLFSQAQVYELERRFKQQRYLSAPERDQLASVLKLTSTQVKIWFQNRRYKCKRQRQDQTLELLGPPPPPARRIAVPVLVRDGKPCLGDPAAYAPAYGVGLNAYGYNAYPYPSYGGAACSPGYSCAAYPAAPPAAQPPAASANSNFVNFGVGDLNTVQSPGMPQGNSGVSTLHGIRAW

In data set [3] the target is Transcription factor GATA-4 (Rattus norvegicus) (UniProt P46152). Description: Inhibition of binding of GATA4 to [32P]-double stranded oligonucleotide in neonatal rat ventricular cardiomyocytes at 50 uM measured after 24 hrs by EMSA method. Put shortly: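 Neonatal rat cardiomyocytes treated 24 h with 50 μM; nuclear extracts incubated 20 min with [α-32P]dCTP Klenow-labeled GATA4- or NKX2-5-site oligonucleotide in HEPES/NaCl/KCl/MgCl2 buffer with poly(dI-dC); 5% native PAGE, phosphorimager; supershift with anti-GATA4/NKX2-5; relative to vehicle, mean ± SD, n = 3–5.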
Sequence of Transcription factor GATA-4 (Rattus norvegicus) (P46152 whole entry): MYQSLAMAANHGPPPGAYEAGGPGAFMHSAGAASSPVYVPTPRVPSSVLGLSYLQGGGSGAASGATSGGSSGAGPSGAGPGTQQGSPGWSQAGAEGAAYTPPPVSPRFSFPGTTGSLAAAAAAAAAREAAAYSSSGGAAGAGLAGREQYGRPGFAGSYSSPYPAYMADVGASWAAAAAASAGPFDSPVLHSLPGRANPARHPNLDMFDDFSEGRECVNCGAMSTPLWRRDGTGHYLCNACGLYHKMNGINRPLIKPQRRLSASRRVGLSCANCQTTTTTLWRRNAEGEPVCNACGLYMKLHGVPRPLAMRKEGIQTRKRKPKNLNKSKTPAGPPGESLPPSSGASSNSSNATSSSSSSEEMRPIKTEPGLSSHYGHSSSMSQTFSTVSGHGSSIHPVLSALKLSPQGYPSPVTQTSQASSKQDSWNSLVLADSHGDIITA

Data set [4] addresses T1, GATA4/NKX2-5 (Rattus norvegicus) (UniProt P46152+O35767). Description: Inhibition of GATA4/NKX2-5 interaction in neonatal rat ventricular cardiomyocytes assessed as decrease in endothelin-1 induced mRNA level of ANP at 10 uM preincubated for 1 hr followed by endothelin-1 addition measured after 23 hrs by real-time PCR analysis. Put shortly:
(§2)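 Neonatal rat ventricular myocytes (2–4-day-old Sprague-Dawley or Wistar), preplated, seeded on 6-well plates, moved to complete serum-free medium next day and cultured 24 h. Compounds (10–100 μM) added 1 h before 100 nM endothelin-1 or none; ANP and BNP mRNA quantified by RT-PCR at 24 h, normalized to 18S RNA, relative to vehicle; mean ± SD, n = 3–6.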
In general terms: Quantitative PCR measures a nucleic acid by following its amplification.

The target of data set [5] is T1, GATA4/NKX2-5 (Rattus norvegicus). Description: Inhibition of GATA4/NKX2-5 interaction in neonatal rat ventricular cardiomyocytes assessed as decrease in basal mRNA level of ANP at 10 uM after 24 hrs by real-time PCR analysis. An outline of the steps:
as §2

Data set [6] shares this target. Description: Inhibition of GATA4/NKX2-5 interaction in neonatal rat ventricular cardiomyocyte hypertrophy model assessed as decrease in mechanical stretching-induced cell surface area at 10 uM after 48 hrs by alpha-actinin/phalloidin/DAPI staining-based fluorescence microscopic method. An outline of the steps:
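Neonatal rat ventricular myocytes seeded at 10^6/well on collagen I flexible plates, cultured 48 h, then given 10 μM in serum-free medium under equibiaxial cyclic stretch (0.5 Hz, 10–20%) 48 h; nonstretched controls. Fixed, stained α-actinin/phalloidin/DAPI; α-actinin+ cell area (>200 cells/specimen) normalized to untreated nonstretched; three experiments, mean ± SEM.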

Data set [7] has as its target Vascular endothelial growth factor receptor 2 (Homo sapiens) (UniProt P35968). Description: Inhibition of human VEGFR2 at 30 uM. An outline of the steps:
(§3)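 48-kinase profiling panel; compounds tested at 30 μM in duplicate.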

Data set [8] has as its target Mitogen-activated protein kinase 14 (Homo sapiens) (UniProt Q16539). Description: Inhibition of human p38alpha MAPK at 30 uM. Put shortly:
as §3

Data set [9] addresses Mitogen-activated protein kinase 1 (Homo sapiens) (UniProt P28482). Description: Inhibition of human ERK2 at 30 uM. An outline of the steps:
as §3

The species entered for the next data set is Homo sapiens. Description: Inhibition of human PKA at 30 uM. Put shortly: as §3
In data set [10] the target is Hydroxycarboxylic acid receptor 2 (Homo sapiens) (UniProt Q8TDS4). Description: Antagonist activity at human GPR109A expressed in rat Chem-4 cells assessed as inhibition of calcium flux at 10 uM by fluorescence assay. In kind it is functional, cell-based. An outline of the steps:
(§4)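 GPCR profiling panel of cell-based functional assays covering 165 GPCRs; agonist mode tested at 12.5 μM and antagonist mode at 10 μM, in duplicate.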
A general note: Calcium assays in cells follow changes in intracellular calcium, usually with a dye or a luminescent sensor.

Data set [11] is described as follows: Drug metabolism in embryoid body differentiation medium assessed as formation of N-[4-(Ethylamino)phenyl]-5-methyl-3-phenylisoxazole-4-carboxamide at 3 to 5 uM measured after 10 days by HPLC/MS method. It counts as physicochemical. Conditions: 240 h. An outline of the steps:
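Mouse embryonic stem cells exposed 5 and 10 days to 3 or 5 μM, with DMSO and EB differentiation medium blanks. Medium extracted with chloroform; cells pelleted, saline-washed twice, sonicated in chloroform. UPLC-ESI(+)-QTOF/MS, BEH C18, 0.1% formic acid water/acetonitrile gradient 7–80% B over 5 min, 0.6 mL/min, 40 °C.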

The nature of data set [12]: Stability of compound in DMSO assessed as formation of N-[4-(Ethylamino)phenyl]-5-methyl-3-phenylisoxazole-4-carboxamide at 3 to 5 uM at room temperature measured after 6 months by HPLC/MS method. In kind it is physicochemical. Conditions: 4383 h.
In data set [13] the target is GATA4/NKX2-5 (Mus musculus) (UniProt Q08369+P42582). Description: Inhibition of mouse GATA4/FLAG-tagged NKX2-5 interaction expressed in African green monkey COS-1 cells at 100 uM by coimmunoprecipitation method. It counts as cell-based. Put shortly: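 FLAG-NKX2-5 and GATA4 lysates from COS-1 cells incubated overnight at 4 °C with anti-FLAG agarose in Tris/NaCl/Triton lysis buffer with protease/phosphatase inhibitors; beads washed thrice, eluted by boiling, SDS-PAGE, immunoblotted for GATA4 and NKX2-5, ECL detection.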

Data set [14] is described as follows: Induction of aggregation of compound at 3 to 30 uM by nephalometric method.
Data set [15] addresses Transcription factor GATA-4 (Mus musculus) (UniProt Q08369). Description: Inhibition of mouse GATA4-driven transactivation of luciferase reporter construct containing BNP minimal promoter expressed in African green monkey COS-1 cells after 30 hrs by luminometer. In kind it is cell-based. An outline of the steps:
(§5)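 COS-1 cells co-transfected with firefly luciferase driven by BNP minimal or −90 bp BNP promoter, Renilla pRL-TKd238, and pMT2-GATA4 or empty pMT2. Compounds added 6 h post-transfection in 0.1% DMSO, refreshed with medium at 24 h; lysis at 30 h; dual-luciferase, firefly/Renilla normalized to vehicle; triplicate wells.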

Data set [16] has the same target. Description: Inhibition of mouse GATA4-driven transactivation of luciferase reporter construct containing BNP minimal promoter with tandem GATA-site on -90 bp expressed in African green monkey COS-1 cells after 30 hrs by luminometer. It counts as cell-based. Put shortly:
as §5

A short description of data set [17]: Induction of necrosis in neonatal rat ventricular cardiomyocytes assessed as release of adenylate kinase at 50 uM measured after 24 hrs by bioluminescence assay. It counts as cell-based. As to conditions: cardiac muscle cell. An outline of the steps:
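Neonatal rat cardiomyocytes treated 24 h at 50 μM; adenylate kinase released into medium measured by ToxiLight bioluminescence on a luminometer; relative to vehicle, mean ± SD, n = 3.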

Data set [18] addresses Parathyroid hormone 2 receptor (Homo sapiens) (UniProt P49190). Description: Agonist activity at human PTH2 receptor expressed in Chem-1 cells assessed as induction of calcium flux at 12.5 uM by fluorescence assay. In kind it is functional, cell-based. Put shortly:
as §4

The term inhibition denotes the relative decrease from the control value, in per cent.

Active and inactive are the calls of the source. The calls are words filed in the database; no cut-off is given here.

Sequence of Transcription factor GATA-4 (Mus musculus) (Q08369 whole entry): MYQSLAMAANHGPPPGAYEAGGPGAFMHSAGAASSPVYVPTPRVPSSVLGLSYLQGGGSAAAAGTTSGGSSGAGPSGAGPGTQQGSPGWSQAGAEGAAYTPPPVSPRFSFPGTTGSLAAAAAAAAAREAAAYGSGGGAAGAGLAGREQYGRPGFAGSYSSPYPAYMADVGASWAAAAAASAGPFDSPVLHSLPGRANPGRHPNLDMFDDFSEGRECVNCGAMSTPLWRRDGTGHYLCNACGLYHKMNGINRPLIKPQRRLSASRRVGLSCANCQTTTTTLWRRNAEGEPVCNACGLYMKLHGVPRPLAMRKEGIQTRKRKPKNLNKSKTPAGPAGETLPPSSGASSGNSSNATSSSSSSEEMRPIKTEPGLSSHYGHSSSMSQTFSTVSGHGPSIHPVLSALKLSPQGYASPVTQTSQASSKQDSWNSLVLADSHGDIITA
Sequence of Hydroxycarboxylic acid receptor 2 (Homo sapiens) (Q8TDS4 whole entry): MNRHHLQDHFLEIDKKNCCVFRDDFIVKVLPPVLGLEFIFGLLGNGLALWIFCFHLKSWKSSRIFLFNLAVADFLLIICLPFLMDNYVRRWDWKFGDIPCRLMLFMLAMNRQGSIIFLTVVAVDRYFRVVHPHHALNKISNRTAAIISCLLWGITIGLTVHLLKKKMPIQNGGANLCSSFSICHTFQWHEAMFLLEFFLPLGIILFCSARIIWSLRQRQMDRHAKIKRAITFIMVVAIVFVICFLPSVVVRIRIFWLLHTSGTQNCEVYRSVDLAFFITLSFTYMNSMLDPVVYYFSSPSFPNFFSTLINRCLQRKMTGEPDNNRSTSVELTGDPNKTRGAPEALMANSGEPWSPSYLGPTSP
Sequence of Parathyroid hormone 2 receptor (Homo sapiens) (P49190 whole entry): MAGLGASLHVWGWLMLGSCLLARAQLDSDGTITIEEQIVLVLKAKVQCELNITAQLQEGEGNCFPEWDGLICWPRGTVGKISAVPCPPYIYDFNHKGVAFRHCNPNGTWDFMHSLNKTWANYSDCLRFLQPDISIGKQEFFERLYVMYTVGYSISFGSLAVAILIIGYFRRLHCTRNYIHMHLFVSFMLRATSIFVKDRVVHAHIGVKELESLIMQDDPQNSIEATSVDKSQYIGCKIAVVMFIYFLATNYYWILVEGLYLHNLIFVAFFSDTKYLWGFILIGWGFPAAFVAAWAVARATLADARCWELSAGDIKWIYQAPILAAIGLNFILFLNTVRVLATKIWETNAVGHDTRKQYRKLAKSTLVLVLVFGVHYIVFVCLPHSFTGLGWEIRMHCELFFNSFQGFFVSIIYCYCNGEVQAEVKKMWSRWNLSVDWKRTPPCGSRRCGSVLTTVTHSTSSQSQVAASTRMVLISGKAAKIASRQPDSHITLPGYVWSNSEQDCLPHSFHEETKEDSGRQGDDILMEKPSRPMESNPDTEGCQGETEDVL
Sequence of Mitogen-activated protein kinase 1 (Homo sapiens) (P28482 whole entry): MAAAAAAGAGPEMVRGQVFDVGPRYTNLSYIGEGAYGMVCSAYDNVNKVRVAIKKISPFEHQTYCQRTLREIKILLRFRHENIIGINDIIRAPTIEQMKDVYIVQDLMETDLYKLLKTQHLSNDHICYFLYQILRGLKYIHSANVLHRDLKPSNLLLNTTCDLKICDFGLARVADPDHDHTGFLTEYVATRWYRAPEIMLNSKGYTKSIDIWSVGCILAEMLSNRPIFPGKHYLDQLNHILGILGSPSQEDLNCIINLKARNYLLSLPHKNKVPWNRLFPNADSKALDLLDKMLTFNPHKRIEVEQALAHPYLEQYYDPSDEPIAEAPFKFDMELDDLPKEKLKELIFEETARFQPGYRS
Sequence of Vascular endothelial growth factor receptor 2 (Homo sapiens) (P35968 whole entry): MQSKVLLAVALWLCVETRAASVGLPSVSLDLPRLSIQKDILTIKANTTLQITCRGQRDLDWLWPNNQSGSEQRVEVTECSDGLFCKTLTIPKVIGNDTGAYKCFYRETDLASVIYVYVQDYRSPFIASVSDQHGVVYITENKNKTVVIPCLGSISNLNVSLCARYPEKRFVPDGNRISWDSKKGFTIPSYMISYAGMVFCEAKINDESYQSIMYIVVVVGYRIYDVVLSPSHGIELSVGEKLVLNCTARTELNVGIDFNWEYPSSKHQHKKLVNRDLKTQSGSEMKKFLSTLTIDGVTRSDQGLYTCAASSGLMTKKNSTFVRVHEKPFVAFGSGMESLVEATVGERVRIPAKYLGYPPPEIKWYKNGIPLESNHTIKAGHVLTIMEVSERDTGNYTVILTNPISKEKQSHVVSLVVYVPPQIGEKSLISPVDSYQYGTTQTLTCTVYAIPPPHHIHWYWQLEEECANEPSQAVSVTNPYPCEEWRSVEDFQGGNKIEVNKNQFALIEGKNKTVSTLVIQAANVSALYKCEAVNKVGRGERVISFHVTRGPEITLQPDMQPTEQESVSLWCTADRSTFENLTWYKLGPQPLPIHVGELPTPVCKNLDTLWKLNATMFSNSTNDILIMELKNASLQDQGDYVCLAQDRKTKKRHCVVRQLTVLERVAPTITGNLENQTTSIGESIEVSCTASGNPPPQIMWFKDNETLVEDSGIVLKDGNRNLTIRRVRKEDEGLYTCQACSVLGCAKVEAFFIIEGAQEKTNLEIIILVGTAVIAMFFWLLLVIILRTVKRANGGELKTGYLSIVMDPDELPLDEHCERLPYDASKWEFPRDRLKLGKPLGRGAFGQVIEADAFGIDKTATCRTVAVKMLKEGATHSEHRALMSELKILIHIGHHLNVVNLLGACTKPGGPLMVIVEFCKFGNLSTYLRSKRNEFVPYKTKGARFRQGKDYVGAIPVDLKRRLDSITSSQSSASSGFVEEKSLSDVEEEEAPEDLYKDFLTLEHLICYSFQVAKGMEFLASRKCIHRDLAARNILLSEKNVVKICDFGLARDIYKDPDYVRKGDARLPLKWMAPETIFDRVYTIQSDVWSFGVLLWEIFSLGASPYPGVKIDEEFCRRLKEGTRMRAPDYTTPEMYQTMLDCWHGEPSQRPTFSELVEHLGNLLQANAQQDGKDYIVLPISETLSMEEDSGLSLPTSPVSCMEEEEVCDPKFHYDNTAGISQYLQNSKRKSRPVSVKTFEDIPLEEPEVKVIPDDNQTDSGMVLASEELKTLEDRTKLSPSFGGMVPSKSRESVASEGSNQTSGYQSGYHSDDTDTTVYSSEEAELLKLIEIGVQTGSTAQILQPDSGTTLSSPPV
Sequence of Mitogen-activated protein kinase 14 (Homo sapiens) (Q16539 whole entry): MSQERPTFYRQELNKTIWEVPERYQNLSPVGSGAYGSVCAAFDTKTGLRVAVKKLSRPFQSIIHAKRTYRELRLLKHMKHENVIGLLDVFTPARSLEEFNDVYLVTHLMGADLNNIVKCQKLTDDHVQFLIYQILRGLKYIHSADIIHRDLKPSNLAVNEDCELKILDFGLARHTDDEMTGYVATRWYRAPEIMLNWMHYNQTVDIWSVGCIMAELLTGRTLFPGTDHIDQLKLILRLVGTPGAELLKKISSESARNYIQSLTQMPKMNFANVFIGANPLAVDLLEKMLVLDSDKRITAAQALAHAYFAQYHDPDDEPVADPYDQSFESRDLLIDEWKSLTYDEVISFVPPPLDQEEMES

With `CCN(CC)c1ccc(NC(=O)c2c(-c3ccccc3)noc2C)cc1`, the inhibition entry (in data set [1]; in [2]; in data set [8]; in data set [9]; in the data set filed under Homo sapiens) was “inactive” in each case. In addition, the inhibition was found to be 29% in [3]; 32% in [4]; 81% in [5]; 64% in data set [7]; 58.5% in [10]. Moreover, the inhibition entry in data set [6], in data set [13], in data set [15] and in [16] was “Active” in each case. Also, the Drug metabolism result in data set [11] is listed as “Metabolite_Detected”. Further, in data set [12], the Stability result was “Stable”. The outcome in data set [14] and in data set [18] was inactive. The Activity entry in data set [17] is recorded as “Non-Toxic”.
